Calls of active or inactive are those of the source. The calls are words filed in the database; no cut-off is given here.
Columns and labels:
[1] = target: DNA topoisomerase 2-alpha (Homo sapiens) (UniProt P11388); assay: Inhibition of DNA topoisomerase 2-mediated kDNA decatenation at 100 uM
Outline: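 Cell-free topo II decatenation: 0.2 μg kDNA was incubated with HeLa-cell topo II extract and compound at 100 μM. The cleavage buffer contained 50 mM Tris-HCl pH 8.0, 120 mM KCl, 10 mM MgCl2, 1 mM ATP and 0.5 mM DTT. Reactions ran 15 min at 37 °C and were stopped with SDS. Products were resolved on 1% agarose and stained with ethidium bromide.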

[2] = system: Nucleic Acid; assay: Induction of conformational changes in Escherichia coli pBR322 DNA assessed as DNA relaxation at 100 uM after 2 hrs by gel electrophoresis; format: nucleic-acid assay
Outline: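 pBR322 plasmid (200 ng) was incubated with compound at 100 μM in Tris-HCl pH 7.4 for 2 h at 37 °C. Samples ran on 1% agarose and were stained with ethidium bromide; supercoiled versus relaxed forms were judged from gel migration.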

[3] = system: Calf thymus DNA; assay: Binding affinity to calf thymus DNA assessed as circular dichroism by CD spectroscopy; format: nucleic-acid assay; settings: Bos taurus
Outline: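 CT DNA (100 μM) with drug (20 μM) in 20 mM Tris-HCl pH 7.4. DNA concentration set by UV absorbance, A260/A280 above 1.8. CD spectrum recorded 200-400 nm in a 1 cm cell after shaking, thermal equilibration and buffer subtraction. Analysed over 230-300 nm.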

[4] = system: HeLa; assay: Cytotoxicity against human HeLa cells after 24 hrs by MTT assay
[5] = system: MKN-45; assay: Cytotoxicity against human MKN45 cells after 24 hrs by MTT assay; settings: MKN-45, 24 h
[6] = system: HeLa; assay: Induction of lysosomal membrane permeabilization in human HeLa cells assessed as acridine orange red fluorescence at 6 uM after 24 hrs by flow cytometry; format: functional
Outline: (§1)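 Each compound was tested at three concentrations on HeLa cells for 24 h. Adherent and floating cells were pooled and stained with 20 μg/mL acridine orange for 2 min at room temperature. Lysosomal rupture was scored by flow cytometry as percentage of cells with AO red fluorescence.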

[7] = system: HeLa; assay: Induction of apoptosis in human HeLa cells assessed as damaged cells at IC50 concentration after 24 hrs using annexin V/propidium iodide staining by flow cytometry; format: functional
Outline: (§2)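 HeLa cells, seeded at 1 × 10^6 per well, were treated for 24 h at a fixed concentration set per compound. Cells were washed in cold PBS and resuspended in binding buffer. Staining was annexin V-FITC at 4 °C in the dark for 15 min, then PI for 5 min. Quadrants were read by flow cytometry: live, early apoptotic, late apoptotic, damaged. Run three times.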

[8] = system: HeLa; assay: Induction of apoptosis in human HeLa cells assessed as viable cells at IC50 concentration after 24 hrs using annexin V/propidium iodide staining by flow cytometry; format: functional; outline: as §2
[9] = system: HeLa; assay: Induction of cytochrome c release into cytosol in human HeLa cells at IC50 concentration after 24 hrs by FITC/Hoechst soluble immunocytochemical staining; format: functional, cell-based
Outline: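 HeLa cells were treated 24 h at compound-specific concentrations, then fixed in 10% formaldehyde, permeabilized in 90% methanol and blocked with milk. Staining was rabbit anti-cytochrome c (1:500) then FITC goat anti-rabbit IgG (1:100), 1 h each at room temperature, with 2 μg/mL Hoechst 33258 as counterstain. Cytosolic green signal was imaged by confocal microscopy.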

[10] = system: MCF7; assay: Cytotoxicity against human MCF7 cells after 72 hrs by MTT assay; format: functional, cell-based; settings: MCF7, 24 h, in the assay text read “after 24 hrs” for “after 72 hrs”
Outline: (§3)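 MTT viability assay on HeLa, HL-60, MCF-7, MKN45 and LS174 cells. MTT (500 μg/mL) was added for 4 h at 37 °C and formazan dissolved in DMSO; A570 was read. IC50 came from linear regression; experiments were done in triplicate.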

[11] = system: HeLa; assay: Induction of lysosomal membrane permeabilization in human HeLa cells assessed as acridine orange red fluorescence at 2 uM after 24 hrs by flow cytometry; format: functional; outline: as §1
[12] = system: HeLa; assay: Induction of lysosomal membrane permeabilization in human HeLa cells assessed as acridine orange red fluorescence at 4 uM after 24 hrs by flow cytometry; format: functional; outline: as §1
[13] = system: HL-60; assay: Cytotoxicity against human HL60 cells after 72 hrs by MTT assay; format: functional, cell-based; settings: HL-60, 24 h, in the assay text read “after 24 hrs” for “after 72 hrs”; outline: as §3
[14] = system: HeLa; assay: Induction of apoptosis in human HeLa cells assessed as late apoptotic cells at IC50 concentration after 24 hrs using annexin V/propidium iodide staining by flow cytometry; format: functional; outline: as §2
[15] = Cytotoxicity against human LS 174T cells after 24 hrs by MTT assay; settings: LS174T
[16] = system: HeLa; assay: Induction of lysosomal membrane permeabilization in human HeLa cells assessed as acridine orange red fluorescence at 3 uM after 24 hrs by flow cytometry; format: functional; outline: as §1
[17] = system: HeLa; assay: Induction of apoptosis in human HeLa cells assessed as early apoptotic cells at IC50 concentration after 24 hrs using annexin V/propidium iodide staining by flow cytometry; format: functional; outline: as §2
[18] = system: HeLa; assay: Induction of lysosomal membrane permeabilization in human HeLa cells assessed as acridine orange red fluorescence at 1 uM after 24 hrs by flow cytometry; format: functional; outline: as §1
[19] = system: HeLa; assay: Induction of lysosomal membrane permeabilization in human HeLa cells assessed as acridine orange red fluorescence at 5 uM after 24 hrs by flow cytometry; format: functional; outline: as §1
[20] = system: Calf thymus DNA; assay: Binding affinity to calf thymus DNA by fluorescent spectra analysis; format: nucleic-acid assay; settings: Bos taurus
Outline: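 Compounds at 10, 20, 30 and 50 μM in 20 mM Tris-HCl pH 7.4, with or without 100 μM CT DNA (no-DNA samples as control). Incubated 1 day in the dark at 25 °C. Fluorescence wavelength and intensity read at 25 °C. Scatchard binding constant calculated.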

[21] = system: HeLa; assay: Induction of lysosomal membrane permeabilization in human HeLa cells assessed as acridine orange red fluorescence at 15 uM after 24 hrs by flow cytometry; format: functional; outline: as §1
[22] = system: HeLa; assay: Induction of lysosomal membrane permeabilization in human HeLa cells assessed as acridine orange red fluorescence at 10 uM after 24 hrs by flow cytometry; format: functional; outline: as §1
[23] = system: HeLa; assay: Induction of lysosomal membrane permeabilization in human HeLa cells assessed as acridine orange red fluorescence at 8 uM after 24 hrs by flow cytometry; format: functional; outline: as §1
[24] = system: MCF7; assay: Cytotoxicity against human MCF7 cells after 24 hrs by MTT assay; settings: MCF7, 24 h
[25] = system: HeLa; assay: Induction of lysosomal membrane permeabilization in human HeLa cells assessed as acridine orange red fluorescence at 11 uM after 24 hrs by flow cytometry; format: functional; outline: as §1
[26] = in the assay text read “late apoptotic cells” for “damaged cells”

Sequence of DNA topoisomerase 2-alpha (Homo sapiens) (P11388 whole entry): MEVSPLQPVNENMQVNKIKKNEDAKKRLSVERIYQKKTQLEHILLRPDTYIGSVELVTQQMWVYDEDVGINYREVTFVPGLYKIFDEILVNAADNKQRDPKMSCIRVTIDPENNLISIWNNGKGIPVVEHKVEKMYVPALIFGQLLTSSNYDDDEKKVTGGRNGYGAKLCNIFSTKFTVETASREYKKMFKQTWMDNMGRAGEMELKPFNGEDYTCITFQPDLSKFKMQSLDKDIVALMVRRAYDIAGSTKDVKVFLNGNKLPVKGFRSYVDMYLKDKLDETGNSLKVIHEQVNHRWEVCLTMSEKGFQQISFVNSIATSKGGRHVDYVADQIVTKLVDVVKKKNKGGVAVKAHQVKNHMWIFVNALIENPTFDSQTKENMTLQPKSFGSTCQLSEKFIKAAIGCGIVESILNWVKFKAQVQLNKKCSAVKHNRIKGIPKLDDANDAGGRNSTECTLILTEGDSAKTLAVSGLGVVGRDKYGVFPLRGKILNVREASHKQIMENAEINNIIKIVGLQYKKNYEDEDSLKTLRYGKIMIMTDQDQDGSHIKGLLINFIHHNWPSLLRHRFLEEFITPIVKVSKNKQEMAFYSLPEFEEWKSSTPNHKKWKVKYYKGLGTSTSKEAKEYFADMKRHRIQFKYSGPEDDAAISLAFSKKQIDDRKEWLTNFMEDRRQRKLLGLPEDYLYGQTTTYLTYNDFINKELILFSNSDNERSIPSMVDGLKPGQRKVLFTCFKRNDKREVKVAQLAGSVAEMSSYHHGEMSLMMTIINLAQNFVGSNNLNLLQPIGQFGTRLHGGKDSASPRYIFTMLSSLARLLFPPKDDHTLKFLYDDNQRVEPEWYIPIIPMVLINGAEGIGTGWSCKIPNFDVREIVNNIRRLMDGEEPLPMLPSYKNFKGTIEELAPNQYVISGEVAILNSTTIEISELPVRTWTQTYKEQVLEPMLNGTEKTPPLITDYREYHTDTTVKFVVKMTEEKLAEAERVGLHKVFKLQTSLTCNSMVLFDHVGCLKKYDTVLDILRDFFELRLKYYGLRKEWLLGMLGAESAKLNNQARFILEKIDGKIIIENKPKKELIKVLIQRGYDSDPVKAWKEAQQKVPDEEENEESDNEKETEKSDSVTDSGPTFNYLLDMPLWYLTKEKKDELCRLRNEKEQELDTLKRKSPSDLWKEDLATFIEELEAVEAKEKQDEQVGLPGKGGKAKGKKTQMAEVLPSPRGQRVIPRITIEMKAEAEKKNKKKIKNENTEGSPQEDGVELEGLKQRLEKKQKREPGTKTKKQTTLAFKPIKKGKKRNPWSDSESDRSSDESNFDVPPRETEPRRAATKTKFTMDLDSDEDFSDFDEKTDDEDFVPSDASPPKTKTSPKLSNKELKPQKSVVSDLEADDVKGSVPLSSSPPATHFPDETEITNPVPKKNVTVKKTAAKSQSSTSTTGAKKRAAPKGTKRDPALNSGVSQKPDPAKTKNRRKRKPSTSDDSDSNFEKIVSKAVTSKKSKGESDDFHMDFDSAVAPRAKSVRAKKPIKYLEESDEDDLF

| Compound | Activity [1] | Activity [2] | Activity [3] | IC50 [4] | IC50 [5] | Activity [6] | Activity [7, 26] | Activity [9] | IC50 [10] | Activity [11] | Activity [12] | IC50 [13] | IC50 [15] | Activity [17] | also measured |
| --- | --- | --- | --- | --- | --- | --- | --- | --- | --- | --- | --- | --- | --- | --- | --- |
| COc1cccc2c1C(=O)c1c(O)c3c(c(O)c1C2=O)C[C@@](O)(C(=O)CO)C[C@@H]3O[C@H]1C[C@H](N)[C@H](O)[C@H](C)O1 | Active | Active |  |  |  |  |  |  |  |  |  |  |  |  |  |
| CCCCCCCCCCCCNc1ccc2c3c(cccc13)C(=O)N(CCCNCCN(C)C)C2=O | Active | inactive | inactive | 4.71 µM | 15.5 µM | 44.64% | 98.89% | Active | 2.56 µM | 85.49% | 82.37% | 4.04 µM | 9.43 µM |  | Activity [8]: 1.05%; Activity [14]: 98.89% |
| CNc1ccc2c3c(cccc13)C(=O)N(CCCN(C)C)C2=O |  |  |  | 23.4 µM | > 50 µM |  |  |  | 9.66 µM |  |  | 21.6 µM | 31.5 µM |  |  |
| CCCCCCCCCCCCNc1ccc2c3c(cccc13)C(=O)N(CCCN1CCN(C)CC1)C2=O | Active | inactive | inactive | 2.89 µM | 8.43 µM |  | 14.96% | Active | 2.48 µM |  |  | 2.98 µM | 7.43 µM | 84.84% | Activity [16]: 95.2%; Activity [18]: 96.01%; Activity [19]: 59.82% |
| CCCCCCCCN1C(=O)c2cccc3c(NCCNCCN(C)C)ccc(c23)C1=O | Active | inactive | inactive | 4.5 µM | 9.28 µM | 85.74% | 9.82% | Active | 3.76 µM | 92.29% | 90.98% | 5.13 µM | 9.27 µM | 90.07% | Activity [20]: inactive |
| CCCCCCCCNc1ccc2c3c(cccc13)C(=O)N(CCCN(C)C)C2=O |  |  |  | 8.52 µM | 17.6 µM |  |  |  | 5.15 µM |  |  | 5.53 µM | 5.87 µM |  |  |
| CCCCCCCCCCCCN1C(=O)c2cccc3c(NCCCCCCCC)ccc(c23)C1=O |  |  |  | 46.4 µM | > 50 µM |  |  |  | > 50 µM |  |  | > 50 µM | > 50 µM |  |  |
| CCCCCCCCNc1ccc2c3c(cccc13)C(=O)N(CCCNCCN(C)C)C2=O | Active | inactive | inactive | 4.06 µM | 14.8 µM | 32.89% |  | Active | 2.41 µM | 83.13% | 84.5% | 2.67 µM | 9.16 µM | 74.25% | Activity [8]: 25.7% |
| CN(C)CCN1C(=O)c2cccc3cc(N)cc(c23)C1=O [AMONAFIDE] | Active |  |  | 10.7 µM | > 50 µM |  |  |  |  |  |  |  | 20.3 µM |  | Activity [21]: 77.27%; Kb [20]: 14300 M⁻¹; Activity [22]: 10%; Activity [19]: 112% |
| CCCCCCCCCCCCN1C(=O)c2cccc3c(NCCN4CCN(C)CC4)ccc(c23)C1=O | Active | inactive | inactive | 5.45 µM | 9.28 µM | 92.83% | 12.75% | Active | 2.79 µM | 97.39% | 95.81% | 7.05 µM | 12.7 µM | 86.98% |  |
| CCCCCCCCNc1ccc2c3c(cccc13)C(=O)N(CCCN1CCN(C)CC1)C2=O | Active | inactive | inactive | 8.1 µM | 22.2 µM |  |  | Active |  |  |  | 5.7 µM | 18.4 µM |  | Activity [23]: 91.86%; Activity [7]: 96.66%; Activity [8]: 3.28%; IC50 [24]: 5.72 µM; Activity [14]: 96.7%; Activity [25]: 83.18%; Activity [19]: 89.48% |
| CCCCCCCCCCCCN1C(=O)c2cccc3c(NCCN(C)C)ccc(c23)C1=O |  |  |  | 9.13 µM | 9.03 µM |  |  |  | 3.57 µM |  |  | 5.32 µM | 12.8 µM |  |  |

From ChEMBL document CHEMBL1157617, “A new class of naphthalimide-based antitumor agents that inhibit topoisomerase II and induce lysosomal membrane permeabilization and apoptosis” (J Med Chem, 2010)
